Reference: PubChem BioAssay AID489030 (Sanford-Burnham Center for Chemical Genomics, 2010)
Screen size: about 330,000 compounds; about 2,400 (0.73%) were called active. How the source made its calls: active means inhibition of at least 40% at 20 µM; inactive means the rest. The list comes from a sample in which actives are over-represented; it also holds similar structures and randomly drawn compounds.

What follows are compounds tested against Apoptotic protease-activating factor 1 (Homo sapiens) (UniProt O14727) (assay: blockers of Apaf-1-driven caspase-3 activation – biochemical, DEVD-Rh110 fluorescence, uHTS, primary screen (AID 489030;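 further: plate controls were DMSO wells for no effect and DEVD-CHO caspase inhibitor wells for full effect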)). Details: reconstituted apoptosome caspase-3 activity, at 20 µM, stronger effect = higher value.
How it was run: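 Material: reconstituted apoptosome with Apaf-1, cytochrome c, caspase-9, procaspase-3, dATP; medium: pH 7.5 Hepes buffer with CHAPS, BSA, DTT; also added: cytochrome c and DEVD-Rh110 substrate; timing: 30 min plus 50 min, RT; signal: Rh110 fluorescence intensity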

Apoptotic protease-activating factor 1 (Homo sapiens), sequence (O14727 whole entry, looked up): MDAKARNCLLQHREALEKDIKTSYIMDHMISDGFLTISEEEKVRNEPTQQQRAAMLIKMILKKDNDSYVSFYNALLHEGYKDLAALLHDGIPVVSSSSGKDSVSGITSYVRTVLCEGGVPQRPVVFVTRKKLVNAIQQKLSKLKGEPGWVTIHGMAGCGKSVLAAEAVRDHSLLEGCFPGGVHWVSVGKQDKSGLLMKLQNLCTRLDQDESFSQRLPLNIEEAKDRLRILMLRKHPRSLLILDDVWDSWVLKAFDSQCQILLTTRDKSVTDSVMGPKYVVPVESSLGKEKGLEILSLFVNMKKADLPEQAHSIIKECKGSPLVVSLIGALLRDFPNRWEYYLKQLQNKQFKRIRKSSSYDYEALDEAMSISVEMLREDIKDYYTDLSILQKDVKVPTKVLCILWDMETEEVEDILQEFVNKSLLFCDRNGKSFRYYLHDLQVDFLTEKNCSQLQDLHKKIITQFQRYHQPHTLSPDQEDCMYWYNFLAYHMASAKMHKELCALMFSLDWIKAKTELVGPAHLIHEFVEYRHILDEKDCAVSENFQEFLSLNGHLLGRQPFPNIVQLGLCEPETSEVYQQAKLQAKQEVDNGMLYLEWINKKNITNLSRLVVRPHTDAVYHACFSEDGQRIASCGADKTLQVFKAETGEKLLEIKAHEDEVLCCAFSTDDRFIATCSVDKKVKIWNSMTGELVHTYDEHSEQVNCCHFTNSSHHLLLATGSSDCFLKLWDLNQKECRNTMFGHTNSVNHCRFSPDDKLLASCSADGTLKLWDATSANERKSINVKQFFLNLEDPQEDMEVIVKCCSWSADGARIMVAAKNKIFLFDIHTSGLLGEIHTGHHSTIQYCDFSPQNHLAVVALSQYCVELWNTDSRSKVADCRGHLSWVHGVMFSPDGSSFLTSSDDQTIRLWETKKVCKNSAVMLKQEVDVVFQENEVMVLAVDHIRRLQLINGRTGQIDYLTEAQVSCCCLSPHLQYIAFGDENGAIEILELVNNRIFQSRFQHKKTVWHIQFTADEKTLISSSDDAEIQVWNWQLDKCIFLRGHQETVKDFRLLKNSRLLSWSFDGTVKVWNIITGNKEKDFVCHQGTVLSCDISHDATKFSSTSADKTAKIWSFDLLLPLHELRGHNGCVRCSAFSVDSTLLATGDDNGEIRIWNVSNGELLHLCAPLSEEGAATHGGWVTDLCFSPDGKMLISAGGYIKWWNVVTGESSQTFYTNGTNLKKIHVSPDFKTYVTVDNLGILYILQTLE

Structure (SMILES) | inhibition
COc1ccc(CCN2CC(C(=O)NCCN3CCNC3=O)CCC2=O)cc1 (stereo not given) | 0.96% (inactive)
CC(C)=CC(=O)Nc1nnc(-c2ccc(F)cc2)s1 | 0.969% (inactive)
CC(=O)c1c(C)[nH]c(C(=O)COC(=O)CCOc2ccc(C)cc2)c1C | 9.54% (inactive)
C#CCOCCOCCOCCNc1nc(N2CCN(C(=O)C([C@@H](C)O)n3cc([C@@H](N)CCCCN)nn3)CC2)nc(N2CCN(C(=O)[C@H](CCCCN)n3cc(CN)nn3)CC2)n1 (stereo not given in full) | 42.2% (active)
CCOC(=O)c1cnc(SC)nc1Sc1ccc(Cl)cc1Cl | 14% (inactive)
Cc1ccc(/C=C(\C#N)C(=O)Nc2cccc3ncccc23)o1 | -6.14% (inactive)
O=C1COc2ccc(S(=O)(=O)Nc3ccc(OC(F)(F)F)cc3)cc2N1 | 11.8% (inactive)
COCCC(=O)Nc1ccc2c(c1)CN(C(=O)CCOC)CC2 | -12.8% (inactive)
COc1cccc(S(=O)(=O)NCc2ccc(C(=O)NCc3ccccn3)cc2)c1 | 4.94% (inactive)
CCCCN(CC)CCNC(=O)c1[nH]c(C)c(C(C)=O)c1C | 2.1% (inactive)
CCOC(=O)c1ccc2c(c1)nc(SCC(=O)NC(C)C)n2CC | -14.5% (inactive)
COc1ccc(C2=NOC3(CC(=O)N(c4ccc(Cl)cc4)C3=O)C2)c(OC)c1 (stereo not given) | 5.23% (inactive)
O=C(Nc1ccccc1Cl)NC1(C(=O)N2CCOCC2)CCCCC1 | -1.88% (inactive)
Cc1ccc2c(c1)C1CN(C)CCC1N2S(=O)(=O)c1cccc(F)c1 (stereo not given) | 1.11% (inactive)
CCCC[C@@H]1CN=C(N)N1CCc1cccc(F)c1 | 4.48% (inactive)
CCOc1c(Br)cc(/C=C2\C(=O)N(CCC#N)N=C2C)cc1OC | 75.9% (active)
COc1ccc(-c2nc3cc(C)ccn3c2NC2CCCCC2)cc1SC1CCCCC1 | 48.4% (active)
CCC(=O)Nc1ccc(Nc2nc(Cl)nc(Nc3ccc(NC(=O)CC)cc3)n2)cc1 | -8.45% (inactive)
Cc1cc(OCc2cc(C(=O)NCc3cc(C(C)C)no3)no2)cc(C)c1Cl | 17.4% (inactive)
CCN1C(=NCc2ccc(OC)cc2)N[C@@H](CCc2ccccc2)[C@H](C(=O)NCc2ccc(OC)cc2)[C@H]1C | 40.4% (active)
CCOc1ccc(N2CC(C(=O)N/N=C/c3sccc3C)CC2=O)cc1 (stereo not given) | -13.2% (inactive)
COc1cccc2sc3cc(NCC[C@@H]4CCCN4C)ccc3c(=O)c12 | 39.7% (inactive)
O=c1ccc2cc(S(=O)(=O)NCCCc3ccccc3)ccc2[nH]1 | 0.38% (inactive)
Cc1ccc(NC(=O)c2oc3ccccc3c2C)c([N+](=O)[O-])c1 | 4.97% (inactive)
COc1ccc(S(=O)(=O)NCCCc2ccccc2)cc1 | -8.3% (inactive)
